Laboratory results published in ChEMBL document CHEMBL1817625, “Synthesis of pheophorbide-a conjugates with anticancer drugs as potential cancer diagnostic and therapeutic agents” (Bioorg Med Chem, 2011).
The source made the active and inactive calls. The rule behind the calls is not given here.

What was measured:
KB = assay: Cytotoxicity against human KB cells assessed as inhibition of cell growth at 10 uM after 3 days by SRB assay; assay type: functional, cell-based
Summary of the method: (§1)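 Cells were grown in RPMI 1640 with 10% FBS and antibiotic–antimycotic at 37 °C, 5% CO2, and trypsin/EDTA-detached. They were seeded at 50,000 cells/mL and exposed to 10 µM compound for 3 days. For SRB staining, cells were fixed cold for 1 h, stained 1 h at room temperature, washed with 1% acetic acid and solubilized in 10 mM Tris. A515 was read; means of four duplicates were expressed as % of solvent-treated control.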

YD-10B = assay: Cytotoxicity against human YD-10B cells assessed as inhibition of cell growth at 10 uM after 3 days by SRB assay; assay type: functional, cell-based
Summary of the method: (§2)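 Cultures were kept in DMEM with 10% FBS and antibiotic–antimycotic at 37 °C, 5% CO2, and detached with trypsin/EDTA. Cells were plated at 50,000 cells/mL and treated with 10 µM compound for 3 days. SRB staining: 1 h cold fixation, 1 h room-temperature stain, 1% acetic acid washes, 10 mM Tris release. A515 was read; the mean of four duplicates was given as % of solvent-treated control.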

MCF7 = assay: Cytotoxicity against human MCF7 cells assessed as inhibition of cell growth at 10 uM after 3 days by SRB assay; assay type: functional, cell-based
Summary of the method: (§3)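 Cells were kept at 37 °C in 5% CO2, HeLa in DMEM and MCF7 in RPMI 1640, each with 10% FBS. They were seeded at 50,000 cells/mL in 96-well plates, exposed to 10 µM compound for 3 days, then fixed in the cold for 1 h. Staining was SRB for 1 h at room temperature with 1% acetic acid washes. Bound dye was released in 10 mM Tris and read at 515 nm. Values are means of four duplicated samples, as a percentage of solvent-treated control.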

HeLa [1] = assay: Cytotoxicity against human HeLa cells assessed as inhibition of cell growth at 10 uM after 3 days by SRB assay; assay type: functional, cell-based; summary of the method: as §3
PC-3 = assay: Cytotoxicity against human PC3 cells assessed as inhibition of cell growth at 10 uM after 3 days by SRB assay; assay type: functional, cell-based; summary of the method: as §1
HeLa [2] = assay: Cellular uptake in human HeLa cells at 10 uM after 48 hrs by confocal microscopic analysis; assay type: ADME, cell-based
Summary of the method: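 HeLa cells were seeded in slide dishes in RPMI 1640 overnight. They were then exposed to 10 µM compound in complete medium for 48 h under 95% air/5% CO2 and washed three times with PBS. Confocal imaging used 440 nm excitation, collecting 575–600 nm emission (doxorubicin channel) and 655–755 nm emission (pheophorbide-a channel).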

HepG2 = assay: Cytotoxicity against human HepG2 cells assessed as inhibition of cell growth at 10 uM after 3 days by SRB assay; assay type: functional, cell-based; summary of the method: as §2
AT84 = assay: Cytotoxicity against mouse AT84 cells assessed as inhibition of cell growth at 10 uM after 3 days by SRB assay; assay type: functional, cell-based; summary of the method: as §1
U-87MG ATCC = assay: Cytotoxicity against human U87MG cells assessed as inhibition of cell growth at 10 uM after 3 days by SRB assay; assay type: functional, cell-based; summary of the method: as §1
A549 = assay: Cytotoxicity against human A549 cells assessed as inhibition of cell growth at 10 uM after 3 days by SRB assay; assay type: functional, cell-based; summary of the method: as §2
HCT-116 = assay: Cytotoxicity against human HCT116 cells assessed as inhibition of cell growth at 10 uM after 3 days by SRB assay; assay type: functional, cell-based; summary of the method: as §1
SK-OV-3 = assay: Cytotoxicity against human SKOV3 cells assessed as inhibition of cell growth at 10 uM after 3 days by SRB assay; assay type: functional, cell-based; summary of the method: as §1

With `C=Cc1c(C)c2cc3nc(c4c5[nH]c(cc6nc(cc1[nH]2)C(C)=C6CC)c(C)c5C(=O)[C@@H]4C(=O)OC)[C@@H](CCC(=O)O[C@@H](C(=O)O[C@H]1C[C@@]2(O)[C@@H](OC(=O)c4ccccc4)[C@@H]4[C@]5(OC(C)=O)CO[C@@H]5C[C@H](O)[C@@]4(C)C(=O)[C@H](OC(C)=O)C(=C1C)C2(C)C)[C@@H](NC(=O)c1ccccc1)c1ccccc1)[C@@H]3C` the “growth inhibition (GI)” value (KB) was “Active”, the “growth inhibition (GI)” value (YD-10B) was “Active” and the “growth inhibition (GI)” value (MCF7) was “Active”. For the same compound, the “growth inhibition (GI)” value (HeLa [1]) was “Active”.
For `C=Cc1c(C)c2cc3nc(c4c5[nH]c(cc6nc(cc1[nH]2)C(C)=C6CC)c(C)c5C(=O)[C@@H]4C(=O)OC)[C@@H](CCC(=O)Nc1ccc(COC(=O)N[C@@H]2C[C@@H](O[C@H]4C[C@](O)(C(=O)CO)Cc5c(O)c6c(c(O)c54)C(=O)c4c(OC)cccc4C6=O)O[C@H](C)[C@@H]2O)cc1)[C@@H]3C`, the “growth inhibition (GI)” value (PC-3) was “Active”, the Drug uptake (HeLa [2]) was “Active” and the “growth inhibition (GI)” value (KB) was “Active”. For the same compound, the “growth inhibition (GI)” value (HepG2) was “Active”, the “growth inhibition (GI)” value (AT84) was “Active” and the “growth inhibition (GI)” value (YD-10B) was “Active”. The “growth inhibition (GI)” value (U-87MG ATCC) was “Active”, the “growth inhibition (GI)” value (A549) was “Active” and the “growth inhibition (GI)” value (MCF7) was “Active”. The “growth inhibition (GI)” value (HCT-116) was “Active”, the “growth inhibition (GI)” value (HeLa [1]) was “Active” and the “growth inhibition (GI)” value (SK-OV-3) was “Active”.
`C=Cc1c(C)c2cc3nc(c4c5[nH]c(cc6nc(cc1[nH]2)C(C)=C6CC)c(C)c5C(=O)[C@@H]4C(=O)OC)[C@@H](CCC(=O)N[C@@H]1C[C@@H](O[C@H]2C[C@](O)(C(=O)CO)Cc4c(O)c5c(c(O)c42)C(=O)c2c(OC)cccc2C5=O)O[C@H](C)[C@@H]1O)[C@@H]3C` was tested, and the Drug uptake (HeLa [2]) was “Active”, the “growth inhibition (GI)” value (AT84) was “Active” and the “growth inhibition (GI)” value (U-87MG ATCC) was “Active”. The “growth inhibition (GI)” value (MCF7) was “Active” and the “growth inhibition (GI)” value (HeLa [1]) was “Active”.
`C=Cc1c(C)c2cc3nc(c4c5[nH]c(cc6nc(cc1[nH]2)C(C)=C6CC)c(C)c5C(=O)[C@@H]4C(=O)OC)[C@@H](CCC(=O)O)[C@@H]3C` [PHEOPHORBIDE A] was tested, and the Drug uptake (HeLa [2]) was “Active”.
`C=Cc1c(C)c2cc3nc(c4c5[nH]c(cc6nc(cc1[nH]2)C(C)=C6CC)c(C)c5C(=O)[C@@H]4C(=O)OC)[C@@H](CCC(=O)Oc1ccccc1/C=C/C(=O)N[C@@H]1C[C@@H](O[C@H]2C[C@](O)(C(=O)CO)Cc4c(O)c5c(c(O)c42)C(=O)c2c(OC)cccc2C5=O)O[C@H](C)[C@@H]1O)[C@@H]3C` was tested, and the “growth inhibition (GI)” value (PC-3) was “Active”, the Drug uptake (HeLa [2]) was “Active” and the “growth inhibition (GI)” value (KB) was “Active”. The “growth inhibition (GI)” value (HepG2) was “Active”, the “growth inhibition (GI)” value (AT84) was “Active” and the “growth inhibition (GI)” value (YD-10B) was “Active”. For the same compound, the “growth inhibition (GI)” value (U-87MG ATCC) was “Active”, the “growth inhibition (GI)” value (A549) was “Active” and the “growth inhibition (GI)” value (MCF7) was “Active”. For the same compound, the “growth inhibition (GI)” value (HCT-116) was “Active”, the “growth inhibition (GI)” value (HeLa [1]) was “Active” and the “growth inhibition (GI)” value (SK-OV-3) was “Active”.
In the case of `COc1cccc2c1C(=O)c1c(O)c3c(c(O)c1C2=O)C[C@@](O)(C(=O)CO)C[C@@H]3O[C@H]1C[C@H](N)[C@H](O)[C@H](C)O1` [DOXORUBICIN], the Drug uptake (HeLa [2]) is reported as “Active”.
